Source: PubChem BioAssay
An excerpt weighted towards active compounds, which were near 5.7% of everything screened.
CSC inhib – cancer stem cell viability inhibitors, primary screen, luminescence; cancer stem cell-like cells viability; inhibition, % at 7.5 µM; actives 1.1% (n = 300,000); in the data active means inhibition above about 75%; inconclusive means no clear call, values can overlap the other calls; tested in HMLE shEcad cells
Mdm2-MdmX inh – inhibitors of human Mdm2-MdmX association, primary screen, cell-based, luminescence, split luciferase, SaOS-2, uHTS. Protein Mdm4 (Homo sapiens) + E3 ubiquitin-protein ligase Mdm2 (Homo sapiens), …. SaOS-2 split-luciferase Mdm2/MdmX complementation. inhibition, % at 8 µM. actives 3% (n = 330,000). AID 485346, 2010;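 active means inhibition of at least 50% at 8 µM in the primary screen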
Target sequence (O15151 whole entry, looked up): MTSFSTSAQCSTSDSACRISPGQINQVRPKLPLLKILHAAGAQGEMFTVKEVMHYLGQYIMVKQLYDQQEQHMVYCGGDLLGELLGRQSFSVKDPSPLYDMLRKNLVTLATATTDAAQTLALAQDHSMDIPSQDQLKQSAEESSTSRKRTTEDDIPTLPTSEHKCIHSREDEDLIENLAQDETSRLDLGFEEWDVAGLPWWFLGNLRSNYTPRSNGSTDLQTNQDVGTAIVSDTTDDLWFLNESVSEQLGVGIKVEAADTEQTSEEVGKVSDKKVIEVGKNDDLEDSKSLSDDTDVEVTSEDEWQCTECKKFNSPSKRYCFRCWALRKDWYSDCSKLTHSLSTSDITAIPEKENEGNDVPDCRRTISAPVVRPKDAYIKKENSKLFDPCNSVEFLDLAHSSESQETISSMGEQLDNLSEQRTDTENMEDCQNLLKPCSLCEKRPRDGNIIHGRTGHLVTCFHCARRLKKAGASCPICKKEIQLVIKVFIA
Target sequence (Q00987 whole entry, looked up): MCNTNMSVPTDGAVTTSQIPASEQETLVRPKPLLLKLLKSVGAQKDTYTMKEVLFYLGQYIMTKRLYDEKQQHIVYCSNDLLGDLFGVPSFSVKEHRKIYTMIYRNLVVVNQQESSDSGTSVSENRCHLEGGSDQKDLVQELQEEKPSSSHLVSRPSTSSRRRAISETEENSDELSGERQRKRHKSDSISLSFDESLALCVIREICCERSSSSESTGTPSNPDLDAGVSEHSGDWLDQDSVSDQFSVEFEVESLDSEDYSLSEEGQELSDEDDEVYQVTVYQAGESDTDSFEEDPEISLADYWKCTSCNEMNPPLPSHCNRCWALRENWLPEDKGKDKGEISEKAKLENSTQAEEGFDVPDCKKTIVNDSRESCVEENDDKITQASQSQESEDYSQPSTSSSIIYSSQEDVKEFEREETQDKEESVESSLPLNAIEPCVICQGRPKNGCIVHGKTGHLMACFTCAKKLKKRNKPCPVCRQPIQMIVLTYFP
Beta cell apopt – inhibitors of cytokine-induced beta cell apoptosis, primary screen, luminescence | INS-1E cytokine-induced death, ATP luminescence, 48 h; percent of positive-control rescue, neutral wells zero | protection from apoptosis, % (test concentration not listed) | actives 0.8% (n = 300,000) | AID 435005, 2010;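 active means Every replicate reaches about 75%, or at least half do and their mean reaches it too, limit read from the data; inconclusive means At least half of replicates reach the limit but their mean does not; inactive means Under half of replicates reach the limit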;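 further: higher means more ATP so stronger rescue from cytokine killing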
SKKanGAS inh – S. pyogenes SKKanGAS growth inhibitors in kanamycin, primary screen, streptokinase expression inhibitor project, SKKanGAS strain, BacTiter-Glo luminescence; 6 h; AID 1662, 2009; inhibition, % at 7.5 µM; actives 1.3% (n = 300,000);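 active means mean replicate score, as percent of positive control median, at least 50; inconclusive means mean below 50 but one replicate at or above 50; inactive means mean and every replicate below 50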;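 further: strain carries kanamycin resistance gene driven by streptokinase promoter and grows in 40 µg/ml kanamycin; loss of luminescence reflects streptokinase promoter inhibition or plain growth inhibition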
Calb FLC – C. albicans growth inhibition with fluconazole, primary screen, CaCi-2 strain, Alamar Blue fluorescence | C. albicans CaCi-2 (fluconazole-resistant clinical isolate) + fluconazole, 48 h | growth inhibition, % (no concentration beside the values) | actives 0.57% (n = 300,000) | AID 1979, 2009;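 active means growth inhibition above about 58% in most replicates, limit read from the data, passing the limit was not always enough; inconclusive means exactly half the replicates above a set limit; inactive means most replicates below a set limit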;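 further: all wells also contain fluconazole at 8 µg/ml as a sub-toxic cotreatment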
T cruzi repl – inhibitors of intracellular T. cruzi growth, primary screen, luminescence, NIH3T3 host cells; AID 1885, 2009; inhibition, % (test concentration not listed); T. cruzi beta-gal in NIH3T3, 90 h; actives 1.4% (n = 300,000);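 active means mean inhibition across valid replicates above about 55%, limit read from the data; inconclusive means mean below that limit but half or more replicates reach it; inactive means mean below it, under half of replicates reach it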;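 further: signal also drops with host cell toxicity which is not excluded here; higher percent means less beta-gal luminescence so fewer parasites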
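System: Mouse NIH/3T3 fibroblasts infected with β-gal-expressing T. cruzi Tulahuen C4 | Quantity: NIH/3T3 cells, 5,000 per well | Reagent: 5000 reporter trypomastigotes per well | Dosing: Compound pinned at 50 nL/well, DMSO | Schedule: 3 h host attachment, then at least 90 h co-culture | Detection: GalScreen luminescence, 60 min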
Each line names hits and unclear results; the compound was inactive in the other large screens.

C=CCn1nc([N+](=O)[O-])nc1Sc1cccc2cccnc12	Beta cell apopt 95
C/C(Cn1cnc([N+](=O)[O-])n1)=N\NC(=O)c1cccc(F)c1	T cruzi repl 62.8
Cc1ccnc(NC(c2cccnc2)c2ccc3cccnc3c2O)c1 (stereo unspecified)	SKKanGAS inh inconclusive, Calb FLC 90
CC1=NN(c2ccccc2)C(=O)C1C=Nc1ccc(N(C)C)cc1 (stereo unspecified)	CSC inhib 86
COc1ccccc1-n1c(SCC(=O)Nc2ccc(Br)cc2)nc(O)cc1=O	SKKanGAS inh 64 (no result: Beta cell apopt)
O=C(NCc1cccnc1)C(=O)Nc1nc(C23CC4CC(CC(C4)C2)C3)cs1	Beta cell apopt 161.5
CCCCCCn1ccc(=N)cc1	Beta cell apopt 120, Calb FLC inconclusive (no result: T cruzi repl)
O=C(NNC(=O)c1ccc([N+](=O)[O-])o1)c1ccccc1	T cruzi repl 58.2
CCc1cc2c(-c3ccccc3)cc(=O)oc2cc1OCC(=O)NCC1CCC(C(=O)O)CC1 (stereo unspecified)	none
CCn1c(=O)c(C(=O)Nc2nc3ccccc3[nH]2)c(O)c2ccccc21	Beta cell apopt 118.2, SKKanGAS inh 103.1
COc1ccc(/C=C/c2c(-c3cccc(C)c3)oc3ccc(N4CCOCC4)cc23)cc1	none
CC(C)(C)OC(=O)CNC(=O)c1nc[nH]c1C(=O)NCc1ccc(CNC(=O)OC(C)(C)C)cc1	none
CCc1ccccc1OCC(=O)N1CCN(c2ncccn2)CC1	none (no result: CSC inhib, Beta cell apopt, SKKanGAS inh, Calb FLC, T cruzi repl)
COc1ccccc1C(=O)c1cc2ccc(O)cc2oc1=O	none
Nc1c(NC=O)c(=O)n(Cc2ccccc2)c(=O)n1Cc1ccccc1	none (no result: Beta cell apopt)
COc1ccc(/C=C/C(=O)Nc2ccc(OC)nc2)cc1	Calb FLC inconclusive
Cc1ccc2cc(C(c3nnnn3C3CCCC3)N(Cc3ccco3)Cc3cccs3)c(=O)[nH]c2c1 (stereo unspecified)	T cruzi repl 63
Cc1ccc(CSc2ncn(-c3ccccc3)n2)cc1	none (no result: Beta cell apopt)
CCCCCn1c(=O)[nH]c2cc(C(=O)NCCCN(C)Cc3ccccc3)ccc2c1=O	T cruzi repl 58.4
Cc1cc(C(=O)COC(=O)c2ccc(Cl)c(S(N)(=O)=O)c2)c(C)n1C1CC1	none
COc1ccc(OC)c(N(CC(=O)NCCSC2CCCCC2)S(=O)(=O)c2ccccc2)c1	none
O=C(Nc1ccc(N2CCN(C(=O)c3ccc(Cl)cc3)CC2)cc1)c1ccc(Br)o1	T cruzi repl 69.9 (no result: CSC inhib)
COc1ccc2oc(C(=O)OCC(=O)N(CCC#N)c3ccccc3)c(C)c2c1	none (no result: CSC inhib)
COc1cc(C)c(Cc2cnc(N)nc2N)cc1OC	SKKanGAS inh 52 (no result: Mdm2-MdmX inh, Calb FLC)
COc1ccccc1NC(=O)Cn1nnc(-c2ccccc2NC(=O)c2ccco2)n1	none
COc1ccc(/C=C/C(=O)c2ccc3c(c2)OCCO3)cc1[N+](=O)[O-]	none
O=C(NCCCSc1ccccc1)c1cc(Cl)ccc1O	none (no result: CSC inhib)
COc1cc(Oc2nc(C(F)(F)F)nc3ccccc23)ccc1C=O	none
COC(=O)c1cc(S(=O)(=O)NCc2cccs2)c[nH]1	none
CSc1ccc(CN(C)CC(=O)NCCc2ccccc2)cc1	none
CC(C)Oc1ccc(Cc2cnc(N)nc2N)cc1	none (no result: Beta cell apopt)
COc1ccc(NC(=O)CSc2ccc3nnc(-c4ccccn4)n3n2)c(OC)c1	SKKanGAS inh inconclusive
COc1cc(NC(=O)COc2ccc(-n3cnnn3)cc2)cc(OC)c1OC	none (no result: SKKanGAS inh, Calb FLC, T cruzi repl)
CCOc1cc(N2CCOCC2)c(OCC)cc1NC(=O)c1cc(S(=O)(=O)N2CCOCC2)ccc1C	none (no result: SKKanGAS inh, Calb FLC, T cruzi repl)
COC(=O)[C@]1(C)N[C@H](CN(C)C(C)=O)[C@@H]2C(=O)N(Cc3ccccc3)C(=O)[C@@H]21	none (no result: CSC inhib, Beta cell apopt, SKKanGAS inh, Calb FLC, T cruzi repl)
CC(C)(C)c1cc(-c2csc(Nc3ccccc3)[n+]2Cc2ccc(C(=O)O)cc2)cc(C(C)(C)C)c1O	SKKanGAS inh 115, Calb FLC inconclusive
Cc1ccc(SCCNC(=S)Nc2ccc(C)cc2C)cc1	Calb FLC inconclusive, T cruzi repl 58
